ChEMBL document CHEMBL1124947, “Cationic antiprotozoal drugs. Trypanocidal activity of 2-(4'-formylphenyl)imidazo[1,2-a]pyridinium guanylhydrazones and related derivatives of quaternary heteroaromatic compounds” (J Med Chem, 1990)

Legend:
Format in all cases: functional
Mus musculus [1] = assay: Trypanocidal Activity at I.C.E. value 0.47 when administered perorally.
Mus musculus [2] = assay: Trypanocidal Activity at I.C.E. value 0.48 when administered subcutaneously.
Method in brief: (§1)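 Blood-stage T. rhodesiense infection came from a standard inoculum lethal to all untreated mice. Drug was given by subcutaneous injection to groups of five mice. Survival beyond 30 days counted as cure. […] Sub-curative doses scored 0, and data were normalized at each dose.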

Mus musculus [3] = assay: Trypanocidal Activity at I.C.E. value 0.06 when administered perorally.
Mus musculus [4] = assay: Trypanocidal Activity at I.C.E. value 0.24 when administered subcutaneously.; method in brief: as §1
Mus musculus [5] = assay: Trypanocidal Activity at I.C.E. value 0.49 when administered subcutaneously.; method in brief: as §1
Mus musculus [6] = assay: Trypanocidal Activity at I.C.E. value 0.62 when administered subcutaneously.
Method in brief: (§2)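 Mice, in groups of five per dose, were given a standard inoculum of blood-stage T. rhodesiense that is lethal to all untreated controls, then dosed subcutaneously. Usually 11 dose levels were used (2^n × 0.42 mg/kg).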

Mus musculus [7] = assay: Trypanocidal Activity at I.C.E. value 0.94 when administered subcutaneously.; method in brief: as §2
Mus musculus [8] = assay: Trypanocidal Activity at I.C.E. value 0.63 when administered perorally.
Mus musculus [9] = assay: Trypanocidal Activity at I.C.E. value 0.63 when administered subcutaneously.; method in brief: as §2
Mus musculus [10] = assay: Trypanocidal Activity at I.C.E. value 0.17 when administered perorally.
Mus musculus [11] = assay: Trypanocidal Activity at I.C.E. value 0.66 when administered subcutaneously.; method in brief: as §2
Mus musculus [12] = assay: Trypanocidal Activity at I.C.E. value 0.60 when administered subcutaneously.; method in brief: as §2
Mus musculus [13] = assay: Trypanocidal Activity at I.C.E. value 0.79 when administered subcutaneously.; method in brief: as §2
[14] = tested on: Trypanosoma brucei rhodesiense; assay: In Vitro measurement of inhibition of thymidine uptake in cell culture of Trypanosoma rhodesiense; settings: read-out: ID50 (the source's name)
Method in brief: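 Parasites harvested from infected rats and incubated 3 h across a drug concentration series, usually 0.1–100 µg/mL. Incorporation of radiolabeled thymidine measured. ID50 is the concentration (µg/mL) producing 50% inhibition.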

[15] = tested on: Trypanosoma brucei rhodesiense; assay: In Vitro measurement of inhibition of leucine uptake in cell culture of Trypanosoma rhodesiense; settings: read-out: ID50 (the source's name)
Method in brief: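 Trypanosomes harvested from infected rats, cultured 3 h with several concentrations of drug, usually 0.1–100 µg/mL. Radiolabeled L-leucine uptake measured. ID50 is the concentration in µg/mL giving 50% inhibition of incorporation.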

Mus musculus [16] = assay: Trypanocidal Activity at I.C.E. value 0.20 when administered subcutaneously.
Mus musculus [17] = assay: Trypanocidal Activity at I.C.E. value 0.46 when administered subcutaneously.; method in brief: as §1
Mus musculus [18] = assay: Trypanocidal Activity at I.C.E. value 0.49 when administered perorally.
Mus musculus [19] = assay: Trypanocidal Activity at I.C.E. value 0.19 when administered subcutaneously.
Mus musculus [20] = assay: Trypanocidal Activity at I.C.E. value 0.61 when administered perorally.
Mus musculus [21] = assay: Trypanocidal Activity at I.C.E. value 0.22 when administered subcutaneously.
Mus musculus [22] = assay: Trypanocidal Activity at I.C.E. value 0.74 when administered subcutaneously.; method in brief: as §2
Mus musculus [23] = assay: Trypanocidal Activity was determined after subcutaneous administration; method in brief: as §2
Mus musculus [24] = assay: Trypanocidal Activity at I.C.E. value 0.40 when administered perorally.
Mus musculus [25] = assay: Trypanocidal Activity at I.C.E. value 0.84 when administered subcutaneously.; method in brief: as §2
Mus musculus [26] = assay: Trypanocidal Activity at I.C.E. value 0.4 when administered perorally.
Mus musculus [27] = assay: Trypanocidal Activity at I.C.E. value 0.47 when administered subcutaneously.; method in brief: as §1
Mus musculus [28] = assay: Trypanocidal Activity at I.C.E. value 0.31 when administered perorally.
Mus musculus [29] = assay: Trypanocidal Activity at I.C.E. value 0.34 when administered subcutaneously.; method in brief: as §1

Br.Cc1ccn2cc(-c3ccc(/C=N/NC(=N)N4CCCC4)cc3)[n+](C)c2c1.[Br-]
CD50 (Mus musculus [1]): 13 mg/kg
CD50 (Mus musculus [2]): 0.1 mg/kg

Cc1ccc(S(=O)(=O)O)cc1.Cc1ccc(S(=O)(=O)[O-])cc1.Cc1ccc2n(c1)cc(-c1ccc(/C=C/C=N/NC(=N)N)cc1)[n+]2C
CD50 (Mus musculus [3]): 424 mg/kg
CD50 (Mus musculus [4]): 106 mg/kg

Br.Cc1ccc2n(c1)cc(-c1ccc(/C=N/NC(=N)N3CCCC3)cc1)[n+]2C.[Br-]
CD50 (Mus musculus [5]): 0.1 mg/kg

Cc1ccc(S(=O)(=O)[O-])cc1.Cc1cccc2n1cc(/C=C/c1ccc(/C=N/NC(=O)c3ccc(N)cc3)cc1)[n+]2C
CD50 (Mus musculus [6]): 6.6 mg/kg

C[n+]1c(-c2ccc(/C=C/C=N/NC(=N)N)cc2)cn2ccccc21.Cc1ccc(S(=O)(=O)O)cc1.Cc1ccc(S(=O)(=O)[O-])cc1
CD50 (Mus musculus [7]): 0.06 mg/kg
CD50 (Mus musculus [8]): 6.6 mg/kg

CCCCSc1ccc2n(c1)cc(-c1ccc(/C=N/NC(=N)N3CCCC3)cc1)[n+]2C.Cc1ccc(S(=O)(=O)O)cc1.Cc1ccc(S(=O)(=O)[O-])cc1
CD50 (Mus musculus [9]): 3.3 mg/kg
CD50 (Mus musculus [10]): 212 mg/kg

Br.CCNC(=N)N/N=C/c1ccc(/C=C/c2cn3ccccc3[n+]2C)cc1.[Br-]
CD50 (Mus musculus [11]): 0.1 mg/kg

Br.CCNC(=N)N/N=C/c1ccc(OCc2n(C)c3ccccc3[n+]2C)cc1.[Br-]
CD50 (Mus musculus [12]): 1.6 mg/kg

CC(=O)Nc1ccc2n(c1)cc(-c1ccc(/C=N/NC(=N)N)cc1)[n+]2C.Cc1ccc(S(=O)(=O)O)cc1.Cc1ccc(S(=O)(=O)[O-])cc1
CD50 (Mus musculus [13]): 0.4 mg/kg
IC50 [14]: 1.5 µg/mL
IC50 [15]: > 10 µg/mL

C=CC[n+]1c(-c2ccc(NC(C)=O)cc2)cn2ccccc21.[Br-]
CD50 (Mus musculus [16]): 26 mg/kg

Br.Cc1ccc2n(c1)cc(COc1ccc(/C=N/NC(=N)N3CCCC3)cc1)[n+]2C.[Br-]
CD50 (Mus musculus [17]): 0.8 mg/kg
CD50 (Mus musculus [18]): 13 mg/kg

Br.Cn1c[n+](Cc2ccc(/C=N/NC(=N)N)cc2)c2ccccc21.[Br-]
CD50 (Mus musculus [3]): 424 mg/kg
CD50 (Mus musculus [19]): 6.6 mg/kg

Br.C[n+]1c(COc2ccc(/C=N/NC3=NCCN3)cc2)cn2ccccc21.[Br-]
CD50 (Mus musculus [12]): 0.8 mg/kg
CD50 (Mus musculus [20]): 6.6 mg/kg

Br.C[n+]1c(-c2ccc(/C=N/NC(=N)NN3CCOCC3)cc2)cn2ccccc21.[Br-]
CD50 (Mus musculus [21]): 0.8 mg/kg
IC50 [14]: 6.7 µg/mL
IC50 [15]: 9.7 µg/mL

Br.Cc1cccc2n1cc(COc1ccc(/C=N/NC(=N)NO)cc1)[n+]2C.[Br-]
CD50 (Mus musculus [22]): 0.8 mg/kg
CD50 (Mus musculus [18]): 13 mg/kg

CCNC(=N)N/N=C/c1ccc(OCc2n(C)cc[n+]2C)cc1.Cc1ccc(S(=O)(=O)O)cc1.Cc1ccc(S(=O)(=O)[O-])cc1
CD50 (Mus musculus [23]): 6.6 mg/kg

Br.CCCCSc1ccc2n(c1)cc(-c1ccc(/C=N/NC(=N)NO)cc1)[n+]2C.[Br-]
CD50 (Mus musculus [24]): 26 mg/kg
CD50 (Mus musculus [25]): 0.8 mg/kg

C[n+]1ccc(COc2ccc(/C=N/NC(=N)N3CCCC3)cc2)cc1.Cc1ccc(S(=O)(=O)O)cc1.Cc1ccc(S(=O)(=O)[O-])cc1
CD50 (Mus musculus [26]): 424 mg/kg
CD50 (Mus musculus [27]): 0.8 mg/kg
IC50 [14]: 9.3 µg/mL
IC50 [15]: 13.6 µg/mL

C[n+]1cccc(COc2ccc(/C=N/NC(=N)NO)cc2)c1.Cc1ccc(S(=O)(=O)O)cc1.Cc1ccc(S(=O)(=O)[O-])cc1
CD50 (Mus musculus [21]): 1.6 mg/kg
IC50 [14]: 3.8 µg/mL
IC50 [15]: 10.3 µg/mL

Br.C[n+]1c(-c2ccc(/C=C/C=N/NC(=N)N3CCCC3)cc2)cn2ccccc21.[Br-]
CD50 (Mus musculus [28]): 53 mg/kg
CD50 (Mus musculus [29]): 0.8 mg/kg

Br.CC/N=C(\NCC)N/N=C/c1ccc(-c2cn3cc(C)ccc3[n+]2C)cc1.[Br-]
CD50 (Mus musculus [11]): 1.6 mg/kg

C[n+]1c(/C=C/c2ccc(/C=N/NC(=N)N3CCCC3)cc2)cn2ccccc21.Cc1ccc(S(=O)(=O)O)cc1.Cc1ccc(S(=O)(=O)[O-])cc1
CD50 (Mus musculus [22]): 0.8 mg/kg

Br.Cc1cccc2n1cc(/C=C/c1ccc(/C=N/NC3=NCCCN3)cc1)[n+]2C.[Br-]
CD50 (Mus musculus [25]): 0.4 mg/kg
